The target in data set [1] is T1, Amine oxidase [flavin-containing] B (Rattus norvegicus, UniProt P19643).
T1 sequence (P19643 whole entry): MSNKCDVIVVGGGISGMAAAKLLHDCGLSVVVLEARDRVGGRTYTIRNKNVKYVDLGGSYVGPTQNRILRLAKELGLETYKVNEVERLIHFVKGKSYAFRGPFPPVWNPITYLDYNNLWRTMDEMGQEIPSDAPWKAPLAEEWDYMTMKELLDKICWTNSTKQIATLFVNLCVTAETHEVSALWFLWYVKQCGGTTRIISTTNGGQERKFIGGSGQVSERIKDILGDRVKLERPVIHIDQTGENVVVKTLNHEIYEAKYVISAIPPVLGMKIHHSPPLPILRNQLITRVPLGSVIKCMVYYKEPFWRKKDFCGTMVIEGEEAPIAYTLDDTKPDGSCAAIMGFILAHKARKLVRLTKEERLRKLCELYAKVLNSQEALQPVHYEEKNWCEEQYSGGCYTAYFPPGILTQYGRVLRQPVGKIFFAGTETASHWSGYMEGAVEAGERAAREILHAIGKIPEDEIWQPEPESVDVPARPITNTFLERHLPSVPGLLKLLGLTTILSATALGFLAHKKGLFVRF
The experiment in a line: In vitro inhibitory activity on rat brain MAO-B. The essentials: (§1)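 Radiochemical assay at 37 °C, pH 7.4: MAO A with 10 μM [14C]5-HT, MAO B with 5 μM [14C]PEA. Drug preincubated 20 min with enzyme. Three experiments in duplicate.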

Data set [2] addresses T1, Amine oxidase [flavin-containing] B. The data set is described as follows: Ex-Vivo Time course of evaluation for the percentage inhibition of MAO-B for 0.5 hr at single dose 5 mg/kg through oral gavage (p<0.001). Type of data set: organism-based. Set-up: dose 5 mg/kg, route oral. The essentials:
(§2)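 Fasted male Sprague-Dawley rats (150 g) dosed orally by gavage, drug suspended in Tween 80 plus 0.5% methylcellulose; vehicle controls. The 100 mg/kg arm was dosed daily for 9 days. Four rats per time point; brains frozen and homogenized in 0.1 M phosphate pH 7.4. Assayed at 37 °C with 8 μM [14C]PEA for 1 min; toluene/ethyl acetate extraction. Percent inhibition vs control, mean ± SEM.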

The target is the same in data set [3]. The data set is described as follows: Ex-Vivo Time course of evaluation for the percentage inhibition of MAO-B for 1 hr at single dose 5 mg/kg through oral gavage (p<0.001). Type of data set: organism-based. Set-up: dose 5 mg/kg, route oral. A digest of the protocol: as §2
The target of data set [4] is T2, Amine oxidase [flavin-containing] A (Rattus norvegicus, UniProt P21396).
T2 sequence (P21396 whole entry): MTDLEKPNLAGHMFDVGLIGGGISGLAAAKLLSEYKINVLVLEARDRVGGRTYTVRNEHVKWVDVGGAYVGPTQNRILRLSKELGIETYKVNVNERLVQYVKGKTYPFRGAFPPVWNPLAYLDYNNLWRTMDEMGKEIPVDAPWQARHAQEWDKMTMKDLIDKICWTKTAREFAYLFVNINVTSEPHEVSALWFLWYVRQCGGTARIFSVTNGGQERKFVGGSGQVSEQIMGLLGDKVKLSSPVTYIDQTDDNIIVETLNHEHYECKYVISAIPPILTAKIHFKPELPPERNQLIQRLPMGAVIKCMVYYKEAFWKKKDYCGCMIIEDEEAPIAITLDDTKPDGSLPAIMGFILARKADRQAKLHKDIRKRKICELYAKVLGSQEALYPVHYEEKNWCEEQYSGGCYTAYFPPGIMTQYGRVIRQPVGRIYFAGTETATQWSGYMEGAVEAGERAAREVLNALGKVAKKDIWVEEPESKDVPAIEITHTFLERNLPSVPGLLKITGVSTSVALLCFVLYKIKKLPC
The data set is described as follows: In vitro inhibitory activity on rat brain by monoamine oxidase A (MAO-A). A digest of the protocol:
as §1

The target of data set [5] is T1, Amine oxidase [flavin-containing] B. The data set is described as follows: Ex-Vivo percentage inhibition of MAO-B after 24 hr single 5 mg/kg dose by oral gavage. Set-up: dose 5 mg/kg, route oral. Type of data set: organism-based. The essentials:
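Ex vivo oral gavage in fasted male Sprague-Dawley rats (Tween 80 / 0.5% methylcellulose), four rats per group. Brain homogenate taken 24 h after dosing. MAO B assayed with 8 μM [14C]PEA, 1 min at 37 °C; percent inhibition vs vehicle control.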

The target is the same in data set [6]. The experiment in a line: Ex-Vivo Time course of evaluation for the percentage inhibition of MAO-B for 48 hr at single dose 5 mg/kg through oral gavage. Format: organism-based. Set-up: dose 5 mg/kg, route oral. The essentials: as §2
For data set [7] the target is unchanged. The experiment in a line: Ex-Vivo Time course of evaluation for the percentage inhibition of MAO-B for 4 hr at single dose 5 mg/kg through oral gavage (p<0.001). Format: organism-based. Also on record: dose 5 mg/kg, route oral. The essentials:
as §2

Data set [8] has the same target. The experiment in a line: Compound was evaluated for the time-dependence inhibition of MAO-B at 0 minute pre-incubation periods. The essentials: (§3)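 Male Sprague-Dawley rat brain crude mitochondrial fraction, MAO B. Drug preincubated with enzyme at 37 °C for 0, 20, 30 or 60 min, then radiochemical assay with 5 μM [14C]PEA at pH 7.4. IC50 read graphically from 9–12 concentrations; three experiments in duplicate.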

The target is the same in data set [9]. The experiment in a line: Compound was evaluated for the time-dependence inhibition of MAO-B at 20 minutes pre-incubation periods. The essentials:
as §3

Data set [10] has the same target. The data set is described as follows: Compound was evaluated for the time-dependence inhibition of MAO-B at 30 minutes pre-incubation periods. A digest of the protocol:
as §3

Data set [11] has the same target. The data set is described as follows: Compound was evaluated for the time-dependence inhibition of MAO-B at 60 minutes preincubation periods. A digest of the protocol:
as §3

For data set [12] the target is unchanged. The data set is described as follows: Ex-Vivo Time course of evaluation for the percentage inhibition of MAO-B for 1 hr at single dose 1 mg/kg through oral gavage (p<0.001). Format: organism-based. Also on record: dose 1 mg/kg, route oral. The essentials:
as §2

For data set [13] the target is unchanged. The experiment in a line: Ex-Vivo Time course of evaluation for the percentage inhibition of MAO-B for 1 hr at single dose 100 mg/kg through oral gavage (p<0.001). Type of data set: organism-based. Also on record: dose 100 mg/kg, route oral.
The target is the same in data set [14]. The experiment in a line: Ex-Vivo Time course of evaluation for the percentage inhibition of MAO-B for 1 hr at single dose 1500 mg/kg through oral gavage (p<0.001). Format: organism-based. Also on record: dose 1500 mg/kg, route oral. The essentials: as §2
For data set [15] the target is unchanged. The data set is described as follows: Ex-Vivo Time course of evaluation for the percentage inhibition of MAO-B for 24 hr at single dose 1 mg/kg through oral gavage (not significant Wilcoxom''s test). Format: organism-based. Set-up: dose 1 mg/kg, route oral. The essentials:
as §2

For data set [16] the target is unchanged. The experiment in a line: Ex-Vivo Time course of evaluation for the percentage inhibition of MAO-B for 24 hr at single dose 100 mg/kg through oral gavage. Also on record: dose 100 mg/kg, route oral. Format: organism-based.
For data set [17] the target is unchanged. The experiment in a line: Ex-Vivo Time course of evaluation for the percentage inhibition of MAO-B for 24 hr at single dose 1500 mg/kg through oral gavage. Format: organism-based. Set-up: dose 1500 mg/kg, route oral.
The target of data set [18] is T2, Amine oxidase [flavin-containing] A. The data set is described as follows: Compound was evaluated for the time-dependence inhibition of MAO-A at 60 minutes of preincubated period. values are same with or without pre-incubation.
Data set [19] has as its target T1, Amine oxidase [flavin-containing] B. The data set is described as follows: Ex-Vivo Time course of evaluation for the percentage inhibition of MAO-B for 24 hr at single dose 1500 mg/kg through oral gavage (p<0.001). Type of data set: organism-based. Also on record: dose 1500 mg/kg, route oral. The essentials:
as §2

Data set [20] has as its target T2, Amine oxidase [flavin-containing] A. The data set is described as follows: In Vitro evaluation for the inhibitory activity on rat brain by MAO-A. The essentials: (§4)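 Male Sprague-Dawley rat brain crude mitochondrial fraction, 0.195 mg protein/mL. Radiochemical assay at 37 °C, pH 7.4: MAO A with 10 μM [14C]5-HT, MAO B with 5 μM [14C]PEA. Drug preincubated 20 min with enzyme. […] Three experiments in duplicate.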

The target of data set [21] is T1, Amine oxidase [flavin-containing] B. The experiment in a line: Compound was evaluated for the reversibility test for the percentage inhibition of MAO B at 6.25 nM after the test. The essentials:
(§5)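 Rat brain crude mitochondrial fraction (1.94 mg protein/mL) preincubated 1 h at 37 °C with or without inhibitor at 6.25 or 12.5 nM. Then diluted 200-fold in 100 mM phosphate pH 7.4 with 100 μM PEA, held 4 h at 37 °C, pelleted, and washed 1 h in buffer without PEA. Assayed under standard conditions (PEA 1 min); percent inhibition vs control.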

The target is the same in data set [22]. The experiment in a line: Compound was evaluated for the reversibility test for the percentage inhibition of MAO B at 6.25 nM before the test.
The target is the same in data set [23]. The experiment in a line: Ex-Vivo Time course of evaluation for the percentage inhibition of MAO-B for 4 hr at single dose 1 mg/kg through oral gavage (p<0.001). Type of data set: organism-based. Also on record: dose 1 mg/kg, route oral. A digest of the protocol: as §2
Data set [24] in a line: Selectivity for B form was estimated by the ratio of IC50 (MAO A) at 60 min to that of (MAO B).
For data set [25], the target named is T1, Amine oxidase [flavin-containing] B. The experiment in a line: Ex-Vivo Time course of evaluation for the percentage inhibition of MAO-B for 0.5 hr at single dose 1 mg/kg through oral gavage [p<0.01 (Bonferroni's test)]. Set-up: dose 1 mg/kg, route oral. Format: organism-based. A digest of the protocol:
as §2

For data set [26] the target is unchanged. The experiment in a line: Ex-Vivo Time course of evaluation for the percentage inhibition of MAO-B for 24 hr at once-daily dose for 9 days 100 mg/kg through oral gavage (p<0.001).
The target is the same in data set [27]. The data set is described as follows: Compound was evaluated for the reversibility test for the percentage inhibition of MAO B at 6.25 nM after the test at 12.5 nM. The essentials:
as §5

Data set [28] has the same target. The data set is described as follows: Compound was evaluated for the reversibility test for the percentage inhibition of MAO B at 6.25 nM before the test at 12.5 nM.
The target of data set [29] is T2, Amine oxidase [flavin-containing] A. The experiment in a line: In Vitro evaluation for the inhibitory activity on rat brain by MAO-A at 100 uM. The essentials:
as §4

Data set [30] concerns the target T1, Amine oxidase [flavin-containing] B. The experiment in a line: Ex-Vivo Time course of evaluation for the percentage inhibition of MAO-B for 1 hr at single dose 5 mg/kg through oral gavage (p<0.01). Type of data set: organism-based. Set-up: dose 5 mg/kg, route oral. A digest of the protocol: as §2
The target is the same in data set [31]. The data set is described as follows: Ex-Vivo Time course of evaluation for the percentage inhibition of MAO-B for 0.5 hr at single dose 5 mg/kg through oral gavage. Type of data set: organism-based. Set-up: dose 5 mg/kg, route oral. A digest of the protocol: as §2
The target is the same in data set [32]. The experiment in a line: Ex-Vivo Time course of evaluation for the percentage inhibition of MAO-B for 4 hr at single dose 5 mg/kg through oral gavage. Type of data set: organism-based. Set-up: dose 5 mg/kg, route oral. The essentials:
as §2

SMILES strings stand for the structures.

A word on the IC50: it is the concentration at which inhibition is half-maximal. The term inhibition denotes the change of the read-out against control, counted positive when it falls. The term Inhibition denotes how much of the control response was suppressed. A high value points to a strong effect.

Consider `N#CCCn1nc(-c2ccc(OCc3ccc(Cl)cc3)cc2)oc1=O`, for which the results for the IC50 in data set [1] and in data set [4] were 7.5 nM and 3300 nM, respectively. The inhibition at 5 mg/kg was 30% in data set [2]; 54% in data set [3]; -6% in data set [5]; 6% in data set [6]; 47% in data set [7].
Take `N#CCCn1nc(-c2ccc(OCc3ccccc3)cc2)oc1=O`: the IC50 was 25 nM in data set [8]; 2.7 nM in data set [9]; 2.2 nM in data set [10]; 1.4 nM in [11]; 2.2 nM in data set [1]; over 100000 nM in data set [18]. In addition, the inhibition at 5 mg/kg is 69% in data set [2], 87% in data set [3], 18% in data set [5] and 83% in data set [7]. The inhibition at 1 mg/kg in data set [12] worked out at 86%; in data set [15], 18%; in data set [23], 75%; in data set [25], 34%. Further, the inhibition at 100 mg/kg in [13] stood at 90%; in data set [16] it was 3%; in data set [26], 73%. In addition, the inhibition at 1500 mg/kg in data set [14] was 91%; in data set [17], 2%; in data set [19], 74%. The same compound returned an Inhibition in [20] of 10%. In addition, the inhibition at 0.00625 µM was 102% in data set [21] and 35% in [22]. In addition, the Selectivity in data set [24] was over 71400.
`C#CCN(C)[C@H](C)Cc1ccccc1` [SELEGILINE]: the inhibition at 0.00625 µM in [27] and in data set [28] was 21% throughout.
In data set [1], `CC(C#N)n1nc(-c2ccc(OCc3ccccc3)cc2)oc1=O` (configuration not stated) came in with an IC50 of 48000 nM. For the same compound, the inhibition at 100 µM in data set [29] came to 4%.
As for `COc1cccc(COc2ccc(-c3nn(CCC#N)c(=O)o3)cc2)c1`, the IC50 was 29 nM in [1] and 19000 nM in [4]. Also, the inhibition at 5 mg/kg in data set [30] was 19%; in [5], -3%; in data set [31], 12%; in data set [6], -7%; in data set [32], 6%.

These data come from ChEMBL document CHEMBL1126975 (J Med Chem, 1993).
